Reference: ChEMBL document CHEMBL1142133 (2007)

Key:
Type in all cases: functional
Cryptococcus neoformans [1] = assay: Antifungal activity against flucytosine-resistant Cryptococcus neoformans 98.1121 by checkerboard method
Cryptococcus neoformans [2] = assay: Antifungal activity against flucytosine-resistant Cryptococcus neoformans 99.1026 by checkerboard method
Cryptococcus neoformans [3] = assay: Antifungal activity against flucytosine-resistant Cryptococcus neoformans 280 by checkerboard method in presence of amphotericin B
Cryptococcus neoformans [4] = assay: Antifungal activity against flucytosine-resistant Cryptococcus neoformans 18476 by checkerboard method
Cryptococcus neoformans [5] = assay: Antifungal activity against flucytosine-resistant Cryptococcus neoformans 98.0176 at 64 ug/ml after 72 hrs by time-kill method
Procedure, shortened: (§1)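 Time-kill assay run as in the authors' earlier method. […] Read-out was log10 CFU/ml after 72 h incubation, compared with a drug-free control.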

Cryptococcus neoformans [6] = assay: Antifungal activity against flucytosine-resistant Cryptococcus neoformans 98.0176 by Etest method in presence of amphotericin B
Cryptococcus neoformans [7] = assay: Antifungal activity against flucytosine-resistant Cryptococcus neoformans 276 at 64 ug/ml after 72 hrs by time-kill method; procedure, shortened: as §1
Cryptococcus neoformans [8] = assay: Antifungal activity against flucytosine-resistant Cryptococcus neoformans 276 by checkerboard method
Cryptococcus neoformans [9] = assay: Antifungal activity against flucytosine-resistant Cryptococcus neoformans 18476 at 64 ug/ml after 72 hrs by time-kill method; procedure, shortened: as §1
Cryptococcus neoformans [10] = assay: Antifungal activity against flucytosine-resistant Cryptococcus neoformans 285 by checkerboard method in presence of amphotericin B
Cryptococcus neoformans [11] = assay: Antifungal activity against flucytosine-resistant Cryptococcus neoformans 280 by checkerboard method
Cryptococcus neoformans [12] = assay: Antifungal activity against flucytosine-resistant Cryptococcus neoformans 276 by checkerboard method in presence of amphotericin B
Cryptococcus neoformans [13] = assay: Antifungal activity against flucytosine-resistant Cryptococcus neoformans 98.1121 by checkerboard method in presence of amphotericin B
Cryptococcus neoformans [14] = assay: Antifungal activity against flucytosine-resistant Cryptococcus neoformans 98.0673 by checkerboard method in presence of amphotericin B
Cryptococcus neoformans [15] = assay: Antifungal activity against flucytosine-resistant Cryptococcus neoformans 550 at 64 ug/ml after 72 hrs by time-kill method; procedure, shortened: as §1
Cryptococcus neoformans [16] = assay: Antifungal activity against flucytosine-resistant Cryptococcus neoformans 99.1026 by Etest method in presence of amphotericin B
Cryptococcus neoformans [17] = assay: Antifungal activity against flucytosine-resistant Cryptococcus neoformans 533 by checkerboard method in presence of amphotericin B
Cryptococcus neoformans [18] = assay: Antifungal activity against flucytosine-resistant Cryptococcus neoformans 280 at 64 ug/ml after 72 hrs by time-kill method; procedure, shortened: as §1
Cryptococcus neoformans [19] = assay: Antifungal activity against flucytosine-resistant Cryptococcus neoformans 98.1121 by Etest method in presence of amphotericin B
Cryptococcus neoformans [20] = assay: Antifungal activity against flucytosine-resistant Cryptococcus neoformans 280 by Etest method in presence of amphotericin B
Cryptococcus neoformans [21] = assay: Antifungal activity against flucytosine-resistant Cryptococcus neoformans 98.0176 by checkerboard method in presence of amphotericin B
Cryptococcus neoformans [22] = assay: Antifungal activity against flucytosine-resistant Cryptococcus neoformans 98.0673 by checkerboard method
Cryptococcus neoformans [23] = assay: Antifungal activity against flucytosine-resistant Cryptococcus neoformans 18476 by Etest method in presence of amphotericin B
Cryptococcus neoformans [24] = assay: Antifungal activity against flucytosine-resistant Cryptococcus neoformans 98.0176 by checkerboard method
Cryptococcus neoformans [25] = assay: Antifungal activity against flucytosine-resistant Cryptococcus neoformans 550 by checkerboard method in presence of amphotericin B
Cryptococcus neoformans [26] = assay: Antifungal activity against flucytosine-resistant Cryptococcus neoformans 99.1026 at 64 ug/ml after 72 hrs by time-kill method
Procedure, shortened: (§2)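 Time-kill assay on flucytosine-resistant isolates. […] Viable counts were taken as log10 CFU per ml after 72 h of incubation.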

Cryptococcus neoformans [27] = assay: Antifungal activity against flucytosine-resistant Cryptococcus neoformans 98.1121 at 64 ug/ml after 72 hrs by time-kill method; procedure, shortened: as §2
Cryptococcus neoformans [28] = assay: Antifungal activity against flucytosine-resistant Cryptococcus neoformans 18476 by checkerboard method in presence of amphotericin B
Cryptococcus neoformans [29] = assay: Antifungal activity against flucytosine-resistant Cryptococcus neoformans 276 by Etest method in presence of amphotericin B
Cryptococcus neoformans [30] = assay: Antifungal activity against flucytosine-resistant Cryptococcus neoformans 550 by Etest method in presence of amphotericin B
Cryptococcus neoformans [31] = assay: Antifungal activity against flucytosine-resistant Cryptococcus neoformans 285 by Etest method in presence of amphotericin B
Cryptococcus neoformans [32] = assay: Antifungal activity against flucytosine-resistant Cryptococcus neoformans 550 by checkerboard method
Cryptococcus neoformans [33] = assay: Antifungal activity against flucytosine-resistant Cryptococcus neoformans 98.0673 at 64 ug/ml after 72 hrs by time-kill method; procedure, shortened: as §1
Cryptococcus neoformans [34] = assay: Antifungal activity against flucytosine-resistant Cryptococcus neoformans 99.1026 by checkerboard method in presence of amphotericin B
Cryptococcus neoformans [35] = assay: Antifungal activity against flucytosine-resistant Cryptococcus neoformans 285 by checkerboard method
Cryptococcus neoformans [36] = assay: Antifungal activity against flucytosine-resistant Cryptococcus neoformans 533 by checkerboard method
Cryptococcus neoformans [37] = assay: Antifungal activity against flucytosine-resistant Cryptococcus neoformans 98.0673 by Etest method in presence of amphotericin B
Cryptococcus neoformans [38] = assay: Antifungal activity against flucytosine-resistant Cryptococcus neoformans 533 at 64 ug/ml after 72 hrs by time-kill method; procedure, shortened: as §1
Cryptococcus neoformans [39] = assay: Antifungal activity against flucytosine-resistant Cryptococcus neoformans 533 by Etest method in presence of amphotericin B

## Nc1nc(=O)[nH]cc1F [FLUCYTOSINE]
Cryptococcus neoformans [1]
  MIC: 256 µg/mL
Cryptococcus neoformans [2]
  MIC: 32 µg/mL
Cryptococcus neoformans [3]
  MIC: 0.5 µg/mL
Cryptococcus neoformans [4]
  MIC: 256 µg/mL
Cryptococcus neoformans [5]
  log10CFU/ml: 7.4
Cryptococcus neoformans [6]
  MIC: > 32 µg/mL
Cryptococcus neoformans [7]
  log10CFU/ml: 7.3
Cryptococcus neoformans [8]
  MIC: 256 µg/mL
Cryptococcus neoformans [9]
  log10CFU/ml: 7.5
Cryptococcus neoformans [10]
  MIC: 0.25 µg/mL
Cryptococcus neoformans [11]
  MIC: 256 µg/mL
Cryptococcus neoformans [12]
  MIC: 4 µg/mL
Cryptococcus neoformans [13]
  MIC: 0.25 µg/mL
Cryptococcus neoformans [14]
  MIC: 16 µg/mL
Cryptococcus neoformans [15]
  log10CFU/ml: 7.2
Cryptococcus neoformans [16]
  MIC: > 32 µg/mL
Cryptococcus neoformans [17]
  MIC: 0.5 µg/mL
Cryptococcus neoformans [18]
  log10CFU/ml: 7.4
Cryptococcus neoformans [19]
  MIC: > 32 µg/mL
Cryptococcus neoformans [20]
  MIC: > 32 µg/mL
Cryptococcus neoformans [21]
  MIC: 0.5 µg/mL
Cryptococcus neoformans [22]
  MIC: 64 µg/mL
Cryptococcus neoformans [23]
  MIC: > 32 µg/mL
Cryptococcus neoformans [24]
  MIC: 64 µg/mL
Cryptococcus neoformans [25]
  MIC: 0.5 µg/mL
Cryptococcus neoformans [26]
  log10CFU/ml: 7.1
Cryptococcus neoformans [27]
  log10CFU/ml: 7.5
Cryptococcus neoformans [28]
  MIC: 1 µg/mL
Cryptococcus neoformans [29]
  MIC: > 32 µg/mL
Cryptococcus neoformans [30]
  MIC: > 32 µg/mL
Cryptococcus neoformans [31]
  MIC: > 32 µg/mL
Cryptococcus neoformans [32]
  MIC: 128 µg/mL
Cryptococcus neoformans [33]
  log10CFU/ml: 7.4
Cryptococcus neoformans [34]
  MIC: 1 µg/mL
Cryptococcus neoformans [35]
  MIC: 32 µg/mL
Cryptococcus neoformans [36]
  MIC: 256 µg/mL
Cryptococcus neoformans [37]
  MIC: > 32 µg/mL
Cryptococcus neoformans [38]
  log10CFU/ml: 7.5
Cryptococcus neoformans [39]
  MIC: > 32 µg/mL
